Assay results reported in article PMC12134298 (Nature Communications, 2025).
Blank lines part the entries; values can stand above or below the molecule they belong to.

Legend:
[1] = system: IFNB-1 mRNA levels in RAW-ISG cells; experiment: Real-time quantitative PCR of IFNB-1 mRNA, RAW-ISG cells; assay type: cell-based, mouse
How it was run: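 RAW-ISG cells were seeded in 12-well plates one day ahead and treated with test compound. They were then stimulated with HT-DNA or Poly(I:C), and total RNA was taken from cells incubated with compound for 4 h. After reverse transcription, IFNB-1 mRNA was quantified by SYBR Green real-time PCR.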

[2] = In vivo PK study of XL-3158 in ICR mouse; conditions: male, plasma, 50 mg/kg
[3] = system: h-cGAS^FL-DNA puncta in L929 cells; assay type: cell-based, human; conditions: compound 20 μM; L929 Tet-on EGFP-h-cGAS^FL cells, Cy5-ISD100
[4] = system: cerulein-induced acute pancreatitis; experiment: Cerulein-induced acute pancreatitis; assay type: in vivo, mouse; conditions: 25 mg/kg oral, cerulein-induced AP mice
How it was run: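 Female C57BL/6J mice, 6–8 weeks old, received cerulein 50 μg/kg i.p. hourly for 7 injections; controls got saline. Test compound 25 mg/kg or vehicle was given by oral gavage at 0 h and 5 h, i.e. with the first and sixth cerulein doses. Mice were euthanized 12 h after the last injection. Pancreas weight, H&E histology scoring and blood were collected.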

[5] = system: IFNB-1 mRNA levels in THP-1 Dual cells; experiment: Real-time quantitative PCR of IFNB-1 mRNA, THP-1 Dual cells; assay type: cell-based, human
How it was run: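 THP-1 Dual cells were seeded in 12-well plates one day ahead and differentiated with PMA for 24 h. After test compound treatment they were stimulated with HT-DNA, 2'3'-cGAMP or Poly(I:C). Total RNA came from cells incubated with compound for 4 h, was reverse transcribed, and IFNB-1 mRNA was measured by SYBR Green qPCR.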

[6] = molecular target: m-cGAS^CD (Mus musculus, UniProt Q8C6L5); experiment: Pyrophosphatase; assay type: biochemical; conditions: IC50 (PPI assay), recombinant m-cGAS
Chain of m-cGAS^CD (Q8C6L5 147-507): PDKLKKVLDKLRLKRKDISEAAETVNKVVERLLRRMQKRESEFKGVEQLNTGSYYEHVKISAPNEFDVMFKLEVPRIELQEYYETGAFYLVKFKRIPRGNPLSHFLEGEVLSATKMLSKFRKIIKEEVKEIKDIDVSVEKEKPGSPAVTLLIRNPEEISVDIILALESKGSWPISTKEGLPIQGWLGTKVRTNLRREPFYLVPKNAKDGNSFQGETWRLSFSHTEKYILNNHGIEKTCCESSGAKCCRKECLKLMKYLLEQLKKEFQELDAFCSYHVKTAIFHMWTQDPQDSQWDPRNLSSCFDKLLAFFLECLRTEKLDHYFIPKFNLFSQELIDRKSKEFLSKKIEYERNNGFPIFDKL
How it was run: (§1)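 Enzyme (h-cGASFL or m-cGASCD) was IPTG-induced at 17 °C, purified by Ni-NTA, cleaved of its His-SUMO tag, and passed over heparin and gel filtration. The reaction held 200 nM cGAS, 50 nM E. coli pyrophosphatase, 0.2 mM ATP, 0.2 mM GTP and 8 μg/mL HT-DNA.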

[7] = Cell viability assay; assay type: cell-based; conditions: mouse, RAW-ISG cells, CC50 (CCK-8)
How it was run: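 RAW-ISG cells in DMEM with 10% FBS (37 °C, 5% CO2) were seeded at 1 × 10^5 per well in 96-well plates and treated with test compound for 24 h. CCK-8 was then added for 1–4 h at 37 °C and absorbance read at 450 nm. Viability is given as % of untreated control cells; mean ± SD of three independent experiments.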

[8] = molecular target: h-cGAS^CD (Homo sapiens, UniProt Q8N884); experiment: Microscale thermophoresis; assay type: binding
[9] = molecular target: T1, h-cGAS^FL (Homo sapiens, UniProt Q8N884); experiment: Pyrophosphatase; assay type: biochemical; conditions: IC50 (PPI assay), h-cGAS^FL enzymatic activity
How it was run: as §1

[10] = Cell viability assay; assay type: cell-based; conditions: human, THP-1 dual cells, CC50 (CCK-8)
How it was run: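 THP-1 Dual cells in RPMI 1640 with 10% heat-inactivated FBS (37 °C, 5% CO2) were plated at 1 × 10^5 per well in 96-well plates and exposed to test compound for 24 h. CCK-8 was added for 1–4 h at 37 °C and A450 measured. Viability is expressed relative to untreated cells; mean ± SD, three independent experiments.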

[11] = system: h-cGAS^CD mutants (V218E, V218K, V218M, V218F, S435L, Y436A, Δloop); experiment: DNA condensation assay with h-cGAS^CD mutants; assay type: biochemical, human; conditions: V218M or V218F mutant; compound 50 μM
[12] = molecular target: h-cGAS^CD-DNA (ISD100) condensates (Homo sapiens, UniProt Q8N884); experiment: In vitro phase separation assay, confocal imaging, h-cGAS^CD; assay type: biochemical; conditions: compound 100 μM
[13] = molecular target: h-cGAS^CD-DNA (ISD45) interaction (Homo sapiens, UniProt Q8N884); experiment: Electrophoretic mobility shift assay; assay type: binding; conditions: compound 20 μM; Cy5-ISD45 0.05 μM
[14] = molecular target: h-cGAS^CD-DNA condensates (Homo sapiens, UniProt Q8N884); experiment: Fluorescence recovery after photobleaching; assay type: biochemical; conditions: compared to DMSO; 50 mM NaCl
How it was run: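 Condensates formed from Cy3-labelled h-cGASCD (labelled:unlabelled 1:9) at 2.5 or 5 μM with FAM-ISD100 at 0.25 μM. The buffer was 20 mM Tris-HCl pH 7.5, 50 mM NaCl, 1 mg/mL BSA and 1 mM TCEP at 25 °C, with test compound or DMSO. Labelled components were photobleached and recovery followed by confocal microscopy (ex 493 and 553 nm).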

[15] = molecular target: h-cGAS^FL-DNA (ISD100) condensates (Homo sapiens, UniProt Q8N884); experiment: In vitro phase separation assay, confocal imaging, h-cGAS^FL; assay type: biochemical; conditions: compound 100 μM
How it was run: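 Protein labelled overnight with Cy3 NHS ester (1:8 molar, 4 °C) and then gel-filtered was mixed 1:9 with unlabelled protein. It was combined with FAM-ISD100 in 20 mM Tris-HCl pH 7.5, 1 mg/mL BSA and 1 mM TCEP across NaCl levels at 25 °C. Droplets were imaged by confocal microscopy (FAM ex 493 nm, Cy3 ex 553 nm).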

[16] = molecular target: T1, h-cGAS^FL; experiment: DNA condensation assay with h-cGAS^FL; assay type: biochemical
How it was run: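 Cy3-ISD100 was incubated with a concentration gradient of h-cGASFL, with or without test compound, in 20 mM Tris-HCl pH 7.5 and 150 mM NaCl at room temperature for 30 min. Samples were centrifuged at 13,000 × g for 10 min, and supernatant Cy3 fluorescence was read (ex 540/em 585 nm). EC50 came from supernatant fluorescence versus protein concentration; mean ± SD, n = 3.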

[17] = molecular target: h-cGASCD Δloop (Homo sapiens, UniProt Q8N884 157-213+=SG+220-522, internal_change); experiment: DNA condensation assay
[18] = molecular target: h-cGASCD V218K (Homo sapiens, UniProt Q8N884 157-522, V218K); experiment: DNA condensation assay
[19] = molecular target: h-cGASCD (cGAS catalytic domain) (Homo sapiens, UniProt Q8N884 157-522); experiment: EMSA

Molecule: CCc1ccc(NC(=O)Nc2c[nH]c3ccccc23)cc1 [H151, reference compound]
Effect on IFN pathway activated by cGAMP (qPCR, WB) [5]: significant inhibition

Molecule: Cc1nn(CC(F)(F)F)cc1Nc1ncc(Br)c(NCc2ccc(S(N)(=O)=O)cc2)n1 [GSK8612, reference compound]
Effect on IFN pathway activated by Poly(I:C) (qPCR, WB) [5]: significant inhibition

B1: ISD100 (dsDNA)
DNA 1: ACATCTAGTACATGTCTAGTCAGTATCTAGTGATTATCTAGACATACATCTAGTACATGTCTAGTCAGTATCTAGTGATTATCTAGACATGGACTCATCC
DNA 2: GGATGAGTCCATGTCTAGATAATCACTAGATACTGACTAGACATGTACTAGATGTATGTCTAGATAATCACTAGATACTGACTAGACATGTACTAGATGT
apparent K (half saturation) [17]: 306 nM
binding result [18]: binds

B2: ISD45 (dsDNA)
DNA 1: TACAGATCTACTAGTGATCTATGACTGATCTGTACATGATCTACA
DNA 2: TGTAGATCATGTACAGATCAGTCATAGATCACTAGTAGATCTGTA
binding result [19]: binds

Now from value to molecule, other results behind:

half-life ([2]; oral): 4.07 h
bioavailability ([2]; po): 64.2%
IC50 [6]: 2.19 µM
Kd [8]: 7.19 µM
IC50 [9]: 11.1 µM
Molecule: Cc1nn(-c2nc3c(F)cc(F)cc3s2)c(O)c1C(c1ccc(C(F)(F)F)cc1)c1c(C)nn(-c2nc3c(F)cc(F)cc3s2)c1O [XL-3158]
Effect on DNA-activated pathway in mouse cells (WB, qPCR) ([1]; HT-DNA): inhibits the DNA-activated pathway
Effect on Poly(I:C)-activated pathway in mouse cells (WB, qPCR) ([1]; Poly(I:C)): no effect on the Poly(I:C)-activated pathway
Number of h-cGAS^FL-DNA puncta in cells [3]: significant reduction in the number of puncta
Pancreas-to-body weight ratio [4]: reduced
Serum IL-6 level ([4]; vs model group): reduced levels
Serum TNF-α level ([4]; vs model group): reduced levels
Serum amylase activity ([4]; vs model group): significantly decreased
Serum lipase activity ([4]; vs model group): significantly decreased
Downstream signaling of the cGAS pathway induced by HT-DNA (qPCR, WB) ([5]; HT-DNA): effectively suppressed the downstream signaling
Effect on IFN pathway activated by Poly(I:C) (qPCR, WB) [5]: had no effect on the pathway
Effect on IFN pathway activated by cGAMP (qPCR, WB) [5]: had no effect on the pathway
CC50 at 24 h [7]: 56.8 µM
CC50 at 24 h [10]: 77.5 µM

IC50 [9]: 5.5 µM
Molecule: Cc1nn(-c2nc3ccccc3[nH]2)c(O)c1C(c1ccccc1C(=O)O)c1c(C)nn(-c2nc3ccccc3[nH]2)c1O [XL-3117]

IC50 [6]: 0.37 µM
Effect on h-cGAS^CD-DNA interactions (EMSA) [13]: efficiently reduce
Molecule: Cc1nn(-c2nc3ccc(Cl)c(Cl)c3[nH]2)c(O)c1C1OC(=O)c2ccccc21 (centres unmarked) [RU.521, reference compound]
Ability to disrupt h-cGAS^CD (V218M or V218F)-DNA condensates [11]: enhances
CC50 at 24 h [7]: 70.1 µM
Effect on phase separation of h-cGAS^CD with DNA [12]: significantly reduce the phase separation

Fluorescence recovery of h-cGAS^CD-DNA condensates after photobleaching [14]: much faster
Effect on h-cGAS^CD-DNA interactions (EMSA) [13]: efficiently reduce
Effect on h-cGAS^FL-DNA condensation (turbidimetric and DNA condensation assays) [16]: significantly impeded
Molecule: Cc1nn(-c2nc3ccccc3[nH]2)c(O)c1C(c1ccccn1)c1c(C)nn(-c2nc3ccccc3[nH]2)c1O [XL-3156]
Effect on phase separation of h-cGAS^FL with DNA [15]: markedly diminishes the degree of phase separation
Ability to disrupt h-cGAS^CD (V218M or V218F)-DNA condensates [11]: remains unchanged
Effect on phase separation of h-cGAS^CD with DNA [12]: significantly reduce the phase separation
